Assay results: ChEMBL document CHEMBL3860028, “Bioactive Phenanthrene and Bibenzyl Derivatives from the Stems of Dendrobium nobile” (J Nat Prod, 2016)
Values after ≈ are worked out from the molar mass of the structure shown.

How the values were obtained:
[1] = system: Alternaria brassicicola; assay: Antifungal activity against Alternaria brassicicola after 4 to 14 days by serial dilution method; assay type: functional
How it was run: (§1)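 Fungal strains kept on potato dextrose agar. Antifungal activity tested following NCCLS recommendations, with MIC values as the read-out. Prochloraz served as positive control.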

[2] = Cytotoxicity against human HeLa cells assessed as decrease in cell viability after 6 days by MTT assay; assay type: functional, cell-based; conditions: 144 h
How it was run: (§2)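 Cell lines from College of Pharmacy, Hebei University, grown in DMEM with 5% fetal bovine serum at 37 °C under 5% CO2. Viability read by MTT method, IC50 values derived. Epirubicin served as positive control.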

[3] = Cytotoxicity against human MCF7 cells assessed as decrease in cell viability after 6 days by MTT assay; assay type: functional, cell-based; conditions: MCF7, 144 h; how it was run: as §2
[4] = Cytotoxicity against human A549 cells assessed as decrease in cell viability after 6 days by MTT assay; assay type: functional, cell-based; conditions: A549, 144 h; how it was run: as §2
[5] = Antifungal activity against Phytophthora parasitica var. nicotianae after 4 to 14 days by serial dilution method; assay type: functional; how it was run: as §1
[6] = system: Colletotrichum truncatum; assay: Antifungal activity against Colletotrichum capsici after 4 to 14 days by serial dilution method; assay type: functional; how it was run: as §1
[7] = Antifungal activity against Bipolaris oryzae after 4 to 14 days by serial dilution method; assay type: functional
How it was run: (§3)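 Fungus maintained on potato dextrose agar. Antifungal activity determined as MIC following NCCLS (National […] for Clinical Laboratory Standards) recommendations, with prochloraz as the reference antifungal.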

[8] = Antifungal activity against Diaporthe medusaea nitschke after 4 to 14 days by serial dilution method; assay type: functional; conditions: Diaporthe rudis; how it was run: as §1
[9] = Antifungal activity against Ceratocystis paradoxa moreau after 4 to 14 days by serial dilution method; assay type: functional; conditions: Thielaviopsis; how it was run: as §1
[10] = Antifungal activity against Exserohilum turcicum after 4 to 14 days by serial dilution method; assay type: functional; conditions: Setosphaeria turcica; how it was run: as §1
[11] = Antifungal activity against Pestallozzia theae after 4 to 14 days by serial dilution method; assay type: functional; how it was run: as §1
[12] = system: Alternaria citri; assay: Antifungal activity against Alternaria citri after 4 to 14 days by serial dilution method; assay type: functional; how it was run: as §3

SMILES	MIC [1]	IC50 [2]	IC50 [3]	IC50 [4]	MIC [5]	MIC [6]	MIC [7]	MIC [8]	MIC [9]	MIC [10]	MIC [11]	MIC [12]
COc1cc(CCc2cc(O)cc(O)c2)ccc1O [TRISTIN]	192 µM (≈ 50.1 µg/mL)	> 10 µM	> 10 µM	> 10 µM	385 µM (≈ 100 µg/mL)	96.2 µM (≈ 25 µg/mL)	96.2 µM (≈ 25 µg/mL)	192 µM (≈ 50.1 µg/mL)	96.2 µM (≈ 25 µg/mL)	385 µM (≈ 100 µg/mL)	96.2 µM (≈ 25 µg/mL)	96.2 µM (≈ 25 µg/mL)
COc1cc(O)c2c(c1)CCc1cc(O)c(-c3c(O)c4cccc(O)c4c4c(OC)cc(OC)cc34)cc1-2	> 400 µM	> 10 µM	> 10 µM	> 10 µM	> 400 µM	> 400 µM	> 400 µM	> 400 µM	> 400 µM	> 400 µM	> 400 µM	> 400 µM
COc1cc(O)cc2ccc3c(-c4c(O)cc(OC)c5c4ccc4cccc(O)c45)ccc(O)c3c12	> 400 µM	> 10 µM	> 10 µM	> 10 µM	> 400 µM	> 400 µM	> 400 µM	> 400 µM	> 400 µM	> 400 µM	> 400 µM	> 400 µM
COc1c(O)cc2c(c1OC)-c1ccc(O)cc1CC2 [ERIANTHRIDIN]	> 400 µM	> 10 µM	> 10 µM	> 10 µM	> 400 µM	> 400 µM	> 400 µM	> 400 µM	> 400 µM	> 400 µM	> 400 µM	> 400 µM
COc1cc(O)c2c(c1)CCc1cc(O)c(-c3cc4cccc(O)c4c4c(OC)cc(O)cc34)cc1-2	> 400 µM	> 10 µM	> 10 µM	> 10 µM	> 400 µM	> 400 µM	> 400 µM	> 400 µM	> 400 µM	> 400 µM	> 400 µM	> 400 µM
COc1c(O)cc2ccc3c(OC)c(O)ccc3c2c1OC	> 400 µM	> 10 µM	> 10 µM	> 10 µM	> 400 µM	> 400 µM	> 400 µM	> 400 µM	> 400 µM	> 400 µM	> 400 µM	> 400 µM
CCCN(CCOc1c(Cl)cc(Cl)cc1Cl)C(=O)n1ccnc1 [PROCHLORAZ]	33.3 µM (≈ 12.5 µg/mL)	–	–	–	133 µM (≈ 50.2 µg/mL)	33.3 µM (≈ 12.5 µg/mL)	133 µM (≈ 50.2 µg/mL)	133 µM (≈ 50.2 µg/mL)	66.7 µM (≈ 25.1 µg/mL)	33.3 µM (≈ 12.5 µg/mL)	66.7 µM (≈ 25.1 µg/mL)	66.7 µM (≈ 25.1 µg/mL)
COC1=CC(=O)C[C@H]2CCc3cccc(O)c3[C@@]12O	> 400 µM	> 10 µM	> 10 µM	> 10 µM	> 400 µM	> 400 µM	> 400 µM	> 400 µM	> 400 µM	> 400 µM	> 400 µM	> 400 µM
COc1cc(O)c2c(c1)CCc1cc(Oc3cc(OC)c(O)c4c3CCc3cc(O)ccc3-4)ccc1-2	> 400 µM	> 10 µM	> 10 µM	> 10 µM	> 400 µM	> 400 µM	> 400 µM	> 400 µM	> 400 µM	> 400 µM	> 400 µM	> 400 µM
COc1cc2c(c(OC)c1O)-c1ccc(O)cc1CC2 [FLAVANTHRIDIN]	> 400 µM	> 10 µM	> 10 µM	> 10 µM	> 400 µM	> 400 µM	> 400 µM	> 400 µM	> 400 µM	> 400 µM	> 400 µM	> 400 µM
COC1=CC(=O)C[C@]2(CCc3cccc(O)c32)C1=O	> 400 µM	9.8 µM	9.4 µM	9.9 µM	> 400 µM	> 400 µM	> 400 µM	> 400 µM	> 400 µM	> 400 µM	> 400 µM	> 400 µM
